Laboratory results from ChEMBL document CHEMBL1255430, “Kinetic parameters of efflux of penicillins by the multidrug efflux transporter AcrAB-TolC of Escherichia coli” (Antimicrob Agents Chemother, 2010).
≈ marks a conversion by molar mass, not a printed value.

What was measured:
[1] = Lipophilicity, log P of the compound; type: physicochemical; conditions: octanol/water
[2] = tested on: Escherichia coli; assay: Antimicrobial activity against Escherichia coli HN1157/pHSG576oxa7 assessed as minimal drug concentration; type: functional
How it was run: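 The inoculum was grown overnight in modified LB broth with 10 μg/ml chloramphenicol to keep the plasmid, diluted to OD660 0.1 and streaked across the gradient. Plates were read after overnight incubation at 30°C.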

[3] = tested on: Escherichia coli; assay: Antimicrobial activity against Escherichia coli HN1157/pHSG576oxa7; type: functional
[4] = tested on: Escherichia coli; conditions: HN1157
[5] = Permeability across Escherichia coli HN1157/pHSG576oxa7 assessed as permeability coefficient in presence of proton uncoupler carbonyl cyanide meta-chlorophenylhydrazone; type: ADME, organism-based; conditions: not told, read-out: permeability
[6] = substrate: Cc1onc(-c2c(Cl)cccc2Cl)c1C(=O)N[C@@H]1C(=O)N2[C@@H]1SC(C)(C)[C@@H]2C(=O)O; assay: (§1) Activity at Escherichia coli isolate 7181 beta-lactamase OXA-7
How it was run: (§2)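 Crude sonicates of E. coli HN1157 carrying low-copy pHSG576oxa7, grown 14 h at 30°C in modified LB with 10 μg/ml chloramphenicol (plus 0.1% glucose for some substrates). Extract equals OD600 0.025 cells (9.38 μg dry weight/ml) in 50 mM potassium phosphate, pH 7.0, 5 mM MgCl2. Penicillin hydrolysis stopped with TCA at 2 min. Microiodometric OD592 read after 30 min, minus a zero-time TCA blank. Km and Vmax expressed per mg cell dry weight.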

[7] = substrate: Cc1onc(-c2ccccc2Cl)c1C(=O)N[C@@H]1C(=O)N2[C@@H]1SC(C)(C)[C@@H]2C(=O)O; assay: as §1; how it was run: as §2
[8] = substrate: CC1(C)S[C@@H]2[C@H](NC(=O)[C@H](NC(=O)N3CCNC3=O)c3ccccc3)C(=O)N2[C@H]1C(=O)O; assay: as §1; how it was run: as §2
[9] = substrate: CC1(C)S[C@@H]2[C@H](NC(=O)[C@H](NC(=O)N3CCN(S(C)(=O)=O)C3=O)c3ccccc3)C(=O)N2[C@H]1C(=O)O; assay: as §1; how it was run: as §2
[10] = substrate: Cc1onc(-c2ccccc2)c1C(=O)N[C@@H]1C(=O)N2[C@@H]1SC(C)(C)[C@@H]2C(=O)O; assay: as §1; how it was run: as §2
[11] = substrate: CC1(C)S[C@@H]2[C@H](NC(=O)COc3ccccc3)C(=O)N2[C@H]1C(=O)O; assay: as §1; how it was run: as §2
[12] = substrate: CCN1CCN(C(=O)N[C@@H](C(=O)N[C@@H]2C(=O)N3[C@@H]2SC(C)(C)[C@@H]3C(=O)O)c2ccccc2)C(=O)C1=O; assay: as §1; how it was run: as §2

| Molecule | logP [1] | Activity [2] [µM] | MIC [3] [µg/mL] | K0.5 [4] [µM] | Papp [5] [×10⁻⁶ cm/s] | Km [6] [µM] | Km [7] [µM] | Km [8] [µM] | Km [9] [µM] | Km [10] [µM] | Km [11] [µM] | Km [12] [µM] |
| --- | --- | --- | --- | --- | --- | --- | --- | --- | --- | --- | --- | --- |
| CC1(C)S[C@@H]2[C@H](NC(=O)[C@H](N)c3ccccc3)C(=O)N2[C@H]1C(=O)O [AMPICILLIN] | -1.03 | 2.9 | 39 (≈ 112 µM) | – | – | – | – | – | – | – | – | – |
| CC1(C)S[C@@H]2[C@H](NC(=O)[C@H](NC(=O)N3CCNC3=O)c3ccccc3)C(=O)N2[C@H]1C(=O)O [AZLOCILLIN] | 0.71 | 1.3 | 44 (≈ 95.3 µM) | 1.06 | 40 | – | – | – | – | – | – | – |
| Cc1onc(-c2ccccc2Cl)c1C(=O)N[C@@H]1C(=O)N2[C@@H]1SC(C)(C)[C@@H]2C(=O)O [CLOXACILLIN] | 2.8 | 11 | 295 (≈ 677 µM) | 0.91 | 60 | – | – | – | – | – | – | – |
| Cc1onc(-c2c(Cl)cccc2Cl)c1C(=O)N[C@@H]1C(=O)N2[C@@H]1SC(C)(C)[C@@H]2C(=O)O [DICLOXACILLIN] | 3.4 | 39 | 560 (≈ 1190 µM) | 0.53 | 60 | – | – | – | – | – | – | – |
| CC1(C)S[C@@H]2[C@H](NC(=O)[C@H](NC(=O)N3CCN(S(C)(=O)=O)C3=O)c3ccccc3)C(=O)N2[C@H]1C(=O)O [MEZLOCILLIN] | 0.67 | 1.1 | 30 (≈ 55.6 µM) | 1.08 | 50 | – | – | – | – | – | – | – |
| Cc1onc(-c2ccccc2)c1C(=O)N[C@@H]1C(=O)N2[C@@H]1SC(C)(C)[C@@H]2C(=O)O [OXACILLIN] | 2.1 | 12 | 282 (≈ 702 µM) | 0.97 | 60 | – | – | – | – | – | – | – |
| CC1(C)S[C@@H]2[C@H](NC(=O)COc3ccccc3)C(=O)N2[C@H]1C(=O)O [PENICILLIN V] | 1.54 | 33 | 178 (≈ 508 µM) | 0.82 | 70 | – | – | – | – | – | – | – |
| CCN1CCN(C(=O)N[C@@H](C(=O)N[C@@H]2C(=O)N3[C@@H]2SC(C)(C)[C@@H]3C(=O)O)c2ccccc2)C(=O)C1=O [PIPERACILLIN] | 0.45 | 1.2 | 46 (≈ 88.9 µM) | 1.06 | 30 | – | – | – | – | – | – | – |
| Beta-lactamase OXA-7 (Escherichia coli), P35695 (protein) MKTFAAYVITACLSSTALASSITENTFWNKEFSAEAVNGVFVLCKSSSKLACATNNLARASKEYLPASTFKIPNAIIGLETGVIKNEHQIFKWDGKPRAMKQWERDLSLRGAIQVSAVPVFQQIAREVGEVRMQKYLKKFSYGNQNISGGIDKFWLEGQLRISAVNQVEFLESLFLNKLSASKENQLIVKEALVTEAPEYLVHSKTGFSGVGTESNPGVAWWVGWVEKGAEVYFFAFNMDIDNENKLPLRKSIPTKIMASEGIIGG | – | – | – | – | – | 34 | 31 | 18 | 29 | 52 | 29 | 34 |
